In ChEMBL document CHEMBL1140861, “Short antisense oligonucleotides with novel 2'-4' conformationaly restricted nucleoside analogues show improved potency without increased toxicity in animals” (J Med Chem, 2009):
The source made the active and inactive calls. No cut-off for these calls is given here.

Columns and labels:
Mus musculus [1] = assay: Hepatotoxicity in BALB/c mouse assessed as increase in liver ALT level at 60 mg/kg, ip after 72 hrs; type: toxicity, organism-based; design: dose 60 mg/kg, route intraperitoneal; settings: in vivo
Mus musculus [2] = assay: Reduction of PTEN mRNA level in BALB/c mouse liver at 37 mg/kg, ip after 72 hrs; type: functional, organism-based; design: dose 37 mg/kg
Mus musculus [3] = assay: Reduction of PTEN mRNA level in BALB/c mouse liver at 60 mg/kg, ip after 72 hrs; type: functional, organism-based; design: dose 60 mg/kg
Mus musculus [4] = species on record: Mus musculus; assay: Binding affinity to mouse PTEN mRNA assessed as melting temperature
In short: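 Tm of ASO–RNA duplex, i.e. melting temperature of the ASO hybridised to its complementary RNA.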

bEND = assay: Reduction in mouse PTEN mRNA level expressed in mouse bEND cells; type: functional, cell-based
In short: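 bEND mouse brain endothelial cells transfected with ASO using lipofectin; PTEN mRNA reduction measured over a dose range; IC50 taken from dose-response curves.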

Mus musculus [5] = assay: Reduction of PTEN mRNA level in ip dosed BALB/c mouse liver after 72 hrs; type: functional

Row | Tm (Mus musculus [4]) [°C] | IC50 (bEND) [nM] | SMILES | Activity (Mus musculus [1]) | Activity (Mus musculus [2]) | Activity (Mus musculus [3]) | ED50 (Mus musculus [5]) [mg/kg]
1 |  |  | Cc1cn([C@@H]2O[C@@]3(COP(O)(=S)O[C@H]4[C@H]5OC[C@]4(COP(O)(=S)O[C@@H]4[C@H](O)[C@@H](COP(O)(=S)O[C@H]6[C@@H](O)[C@H](n7cnc8c(=O)[nH]c(N)nc87)O[C@@H]6COP(O)(=S)O[C@H]6[C@@H](O)[C@H](n7ccc(N)nc7=O)O[C@@H]6COP(O)(=S)O[C@H]6[C@@H](O)[C@H](n7ccc(N)nc7=O)O[C@@H]6COP(O)(=S)O[C@H]6C[C@H](n7cc(C)c(=O)[nH]c7=O)O[C@@H]6COP(O)(=S)O[C@H]6[C@@H](O)[C@H](n7ccc(N)nc7=O)O[C@@H]6COP(O)(=S)O[C@H]6C[C@H](n7cc(C)c(=O)[nH]c7=O)O[C@@H]6COP(O)(=S)O[C@H]6[C@@H](O)[C@H](n7cnc8c(=O)[nH]c(N)nc87)O[C@@H]6COP(O)(=S)O[C@H]6[C@@H](O)[C@H](n7cnc8c(=O)[nH]c(N)nc87)O[C@@H]6COP(O)(=S)O[C@H]6[C@@H](O)[C@H](n7cnc8c(N)ncnc87)O[C@@H]6COP(O)(=S)O[C@H]6[C@H]7OC[C@]6(COP(O)(=S)O[C@H]6[C@H]8OC[C@]6(COP(O)(=S)O[C@H]6[C@H]9OC[C@]6(CO)O[C@H]9n6cc(C)c(=O)[nH]c6=O)O[C@H]8n6cc(C)c(=O)[nH]c6=O)O[C@H]7n6cc(C)c(=O)[nH]c6=O)O[C@H]4n4cnc6c(N)ncnc64)O[C@H]5n4cc(C)c(=O)[nH]c4=O)CO[C@@H]2[C@@H]3O)c(=O)nc1N (stereo partly drawn) | Non-toxic | Active | Active | 
2 |  |  | Cc1cn([C@@H]2O[C@@]3(COP(O)(=S)O[C@H]4[C@H]5OC[C@]4(CO)O[C@H]5n4cc(C)c(N)nc4=O)CO[C@@H]2[C@@H]3OP(O)(=S)OC[C@H]2O[C@@H](n3cnc4c(N)ncnc43)[C@H](O)[C@@H]2OP(O)(=S)OC[C@H]2O[C@@H](n3cnc4c(=O)[nH]c(N)nc43)[C@H](O)[C@@H]2OP(O)(=S)OC[C@H]2O[C@@H](n3cnc4c(=O)[nH]c(N)nc43)[C@H](O)[C@@H]2OP(O)(=S)OC[C@H]2O[C@@H](n3cc(C)c(=O)[nH]c3=O)C[C@@H]2OP(O)(=S)OC[C@H]2O[C@@H](n3ccc(N)nc3=O)[C@H](O)[C@@H]2OP(O)(=S)OC[C@H]2O[C@@H](n3ccc(N)nc3=O)[C@H](O)[C@@H]2OP(O)(=S)OC[C@H]2O[C@@H](n3ccc(N)nc3=O)[C@H](O)[C@@H]2OP(O)(=S)OC[C@H]2O[C@@H](n3cnc4c(=O)[nH]c(N)nc43)[C@H](O)[C@@H]2OP(O)(=S)OC[C@H]2O[C@@H](n3cnc4c(=O)[nH]c(N)nc43)[C@H](O)[C@@H]2OP(O)(=S)OC[C@H]2O[C@@H](n3cc(C)c(=O)[nH]c3=O)C[C@@H]2OP(O)(=S)OC[C@@]23CO[C@@H]([C@H](n4cc(C)c(=O)[nH]c4=O)O2)[C@@H]3OP(O)(=S)OC[C@@]23CO[C@@H]([C@H](n4ccc(N)nc4=O)O2)[C@@H]3O)c(=O)nc1N (stereo partly drawn) | Non-toxic | Active | Active | 
3 | 57.6 | 5 | COC[C@@H]1O[C@H]2[C@H](n3cc(C)c(N)nc3=O)O[C@]1(COP(O)(=S)O[C@H]1[C@H]3O[C@@H](COC)[C@]1(COP(O)(=S)O[C@H]1C[C@H](n4cc(C)c(=O)[nH]c4=O)O[C@@H]1COP(O)(=S)O[C@H]1[C@@H](O)[C@H](n4cnc5c4N=CNC5N)O[C@@H]1COP(O)(=S)O[C@H]1[C@@H](O)[C@H](n4cnc5c(=O)[nH]c(N)nc54)O[C@@H]1COP(O)(=S)O[C@H]1[C@@H](O)[C@H](n4ccc(N)nc4=O)O[C@@H]1COP(O)(=S)O[C@H]1[C@@H](O)[C@H](n4cnc5c(N)ncnc54)O[C@@H]1COP(O)(=S)O[C@H]1[C@@H](O)[C@H](n4ccc(N)nc4=O)O[C@@H]1COP(O)(=S)O[C@H]1[C@@H](O)[C@H](n4cc(C)c(=O)[nH]c4=O)O[C@@H]1COP(O)(=S)O[C@H]1[C@@H](O)[C@H](n4cnc5c(=O)[nH]c(N)nc54)O[C@@H]1COP(O)(=S)O[C@H]1[C@@H](O)[C@H](n4cnc5c(=O)[nH]c(N)nc54)O[C@@H]1COP(O)(=S)O[C@H]1[C@@H](O)[C@H](n4ccc(N)nc4=O)O[C@@H]1COP(O)(=S)O[C@H]1[C@H]4O[C@@H](COC)[C@]1(COP(O)(=S)O[C@H]1[C@H]5O[C@@H](COC)[C@]1(CO)O[C@H]5n1ccc(=O)[nH]c1=O)O[C@H]4n1cc(C)c(N)nc1=O)O[C@H]3n1ccc(=O)[nH]c1=O)[C@H]2O (stereo partly drawn) |  |  |  | 25
4 |  |  | COCCO[C@@H]1[C@H](O)[C@@H](COP(O)(=S)O[C@H]2[C@@H](OCCOC)[C@H](n3cc(C)c(N)nc3=O)O[C@@H]2COP(O)(=S)O[C@H]2[C@@H](OCCOC)[C@H](n3cc(C)c(=O)[nH]c3=O)O[C@@H]2COP(O)(=S)O[C@H]2[C@@H](OCCOC)[C@H](n3cc(C)c(=O)[nH]c3=O)O[C@@H]2COP(O)(=S)O[C@H]2[C@@H](OCCOC)[C@H](n3cc(C)c(N)nc3=O)O[C@@H]2COP(O)(=S)O[C@H]2[C@@H](O)[C@H](n3cc(C)c(N)nc3=O)O[C@@H]2COP(O)(=S)O[C@H]2[C@@H](O)[C@H](n3cc(C)c(N)nc3=O)O[C@@H]2COP(O)(=S)O[C@H]2C[C@H](n3cc(C)c(=O)[nH]c3=O)O[C@@H]2COP(O)(=S)O[C@H]2[C@@H](O)[C@H](n3cnc4c(=O)[nH]c(N)nc43)O[C@@H]2COP(O)(=S)O[C@H]2[C@@H](O)[C@H](n3cnc4c(N)ncnc43)O[C@@H]2COP(O)(=S)O[C@@H]2[C@H](O)[C@@H](COP(O)(=S)O[C@H]3[C@@H](O)[C@H](n4cnc5c(=O)[nH]c(N)nc54)O[C@@H]3COP(O)(=S)O[C@H]3[C@@H](O)[C@H](n4cnc5c(=O)[nH]c(N)nc54)O[C@@H]3COP(O)(=S)O[C@H]3C[C@H](n4cc(C)c(=O)[nH]c4=O)O[C@@H]3COP(O)(=S)O[C@H]3C[C@H](n4cc(C)c(=O)[nH]c4=O)O[C@@H]3COP(O)(=S)O[C@H]3[C@@H](OCCOC)[C@H](n4cc(C)c(=O)[nH]c4=O)O[C@@H]3COP(O)(=S)O[C@H]3[C@@H](OCCOC)[C@H](n4cc(C)c(N)nc4=O)O[C@@H]3COP(O)(=S)O[C@H]3[C@@H](OCCOC)[C@H](n4ccc(N)nc4=O)O[C@@H]3COP(O)(=S)O[C@H]3[C@@H](OCCOC)[C@H](n4cc(C)c(N)nc4=O)O[C@@H]3COP(O)(=S)O[C@H]3[C@@H](OCCOC)[C@H](n4cc(C)c(N)nc4=O)O[C@@H]3CO)O[C@H]2n2cnc3c(N)ncnc32)O[C@H]1n1cc(C)c(N)nc1=O (stereo partly drawn) | Non-toxic | Active | Active | 
5 |  |  | Cc1cn([C@@H]2O[C@@]3(COP(O)(=S)O[C@H]4[C@H]5OC[C@]4(COP(O)(=S)O[C@@H]4[C@H](O)[C@@H](COP(O)(=S)O[C@H]6[C@@H](O)[C@H](n7cnc8c(=O)[nH]c(N)nc87)O[C@@H]6COP(O)(=S)O[C@H]6[C@@H](O)[C@H](n7ccc(N)nc7=O)O[C@@H]6COP(O)(=S)O[C@H]6[C@@H](O)[C@H](n7ccc(N)nc7=O)O[C@@H]6COP(O)(=S)O[C@H]6C[C@H](n7cc(C)c(=O)[nH]c7=O)O[C@@H]6COP(O)(=S)O[C@H]6[C@@H](O)[C@H](n7ccc(N)nc7=O)O[C@@H]6COP(O)(=S)O[C@H]6C[C@H](n7cc(C)c(=O)[nH]c7=O)O[C@@H]6COP(O)(=S)O[C@H]6[C@@H](O)[C@H](n7cnc8c(=O)[nH]c(N)nc87)O[C@@H]6COP(O)(=S)O[C@H]6[C@@H](O)[C@H](n7cnc8c(=O)[nH]c(N)nc87)O[C@@H]6COP(O)(=S)O[C@H]6[C@@H](O)[C@H](n7cnc8c(N)ncnc87)O[C@@H]6COP(O)(=S)O[C@H]6[C@H]7OC[C@]6(COP(O)(=S)O[C@H]6[C@H]8OC[C@]6(COP(O)(=S)O[C@H]6[C@H]9OC[C@]6(CO)O[C@H]9n6cc(C)c(=O)[nH]c6=O)O[C@H]8n6cc(C)c(=O)[nH]c6=O)O[C@H]7n6cc(C)c(=O)[nH]c6=O)O[C@H]4n4cnc6c(N)ncnc64)O[C@H]5n4cc(C)c(=O)[nH]c4=O)CO[C@@H]2[C@@H]3OP(O)(=S)OC[C@@]23CO[C@@H]([C@H](n4cnc5c(=O)[nH]c(N)nc54)O2)[C@@H]3O)c(=O)nc1N (stereo partly drawn) | Non-toxic | Active | Active | 
6 |  |  | Cc1cn([C@@H]2O[C@@]3(COP(O)(=S)O[C@H]4[C@H]5OC[C@]4(COP(O)(=S)O[C@@H]4[C@H](O)[C@@H](COP(O)(=S)O[C@H]6[C@@H](O)[C@H](n7cnc8c(=O)[nH]c(N)nc87)O[C@@H]6COP(O)(=S)O[C@H]6[C@@H](O)[C@H](n7ccc(N)nc7=O)O[C@@H]6COP(O)(=S)O[C@H]6[C@@H](O)[C@H](n7ccc(N)nc7=O)O[C@@H]6COP(O)(=S)O[C@H]6C[C@H](n7cc(C)c(=O)[nH]c7=O)O[C@@H]6COP(O)(=S)O[C@H]6[C@@H](O)[C@H](n7ccc(N)nc7=O)O[C@@H]6COP(O)(=S)O[C@H]6C[C@H](n7cc(C)c(=O)[nH]c7=O)O[C@@H]6COP(O)(=S)O[C@H]6[C@@H](O)[C@H](n7cnc8c(=O)[nH]c(N)nc87)O[C@@H]6COP(O)(=S)O[C@H]6[C@@H](O)[C@H](n7cnc8c(=O)[nH]c(N)nc87)O[C@@H]6COP(O)(=S)O[C@H]6[C@@H](O)[C@H](n7cnc8c(N)ncnc87)O[C@@H]6COP(O)(=S)O[C@H]6[C@H]7OC[C@]6(COP(O)(=S)O[C@H]6[C@H]8OC[C@]6(CO)O[C@H]8n6cc(C)c(=O)[nH]c6=O)O[C@H]7n6cc(C)c(=O)[nH]c6=O)O[C@H]4n4cnc6c(N)ncnc64)O[C@H]5n4cc(C)c(=O)[nH]c4=O)CO[C@@H]2[C@@H]3O)c(=O)nc1N (stereo partly drawn) | Non-toxic | Active | Active | 
